# The source made the active and inactive calls. The calls are words filed in the database; no cut-off is given here.
# Key:
# [1] = test system: A-375; test: Cytotoxicity against human A375 cells assessed as reduction in cell growth at 30 uM incubated for 72 hrs by MTT assay relative to control; assay type: functional; conditions: A-375, 72 h, read-out: GI
# [2] = test system: A-431; test: Cytotoxicity against human A431 cells assessed as reduction in cell growth at 3 uM incubated for 72 hrs by MTT assay relative to control; assay type: functional; conditions: A-431, 72 h, read-out: GI
# How it was run: (§1)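 Cells grown in DMEM with 10% FBS and penicillin-streptomycin at 37 °C, 5% CO2, seeded at 3000 cells/well and attached overnight. Screening series given at 1, 3, 10, 100 μM; follow-up agent at 100 nM–3 μM; both 72 h, with 0.1% DMSO vehicle. MTT (5 mg/mL stock) added for 3 h at 37 °C, formazan dissolved in DMSO, absorbance read at 570 nm. Viability expressed as % of DMSO-treated wells from replicates.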
# [3] = test system: MCF7; test: Induction of apoptosis in human MCF7 cells assessed as downregulation of c-Jun protein expression 100 nM to 3 uM incubated for 48 hrs by immunoblot method; assay type: functional, cell-based
# How it was run: (§2)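 MCF7 cells seeded at 1.25×10^5 per well in six-well plates and treated at 100 nM–3 μM for 48 h per legend (72 h per methods note). Lysed in 2X SDS buffer and sonicated; protein quantified by BCA. 20–25 µg run on 12% SDS gels and transferred to PVDF. Blocked in 5% BSA/TBST, primary antibodies overnight, secondary 1 h, ECL detection, β-actin as loading control.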
# [4] = test system: A-431; test: Cytotoxicity against human A431 cells assessed as reduction in cell growth at 100 uM incubated for 72 hrs by MTT assay relative to control; assay type: functional; conditions: A-431, 72 h, read-out: GI; how it was run: as §1
# [5] = test system: MCF7; test: Cytotoxicity against human MCF7 cells assessed as reduction in cell growth at 30 uM incubated for 72 hrs by MTT assay relative to control; assay type: functional; conditions: MCF7, 72 h, read-out: GI
# [6] = test system: A-431; test: Cytotoxicity against human A431 cells assessed as reduction in cell growth incubated for 72 hrs by MTT assay; assay type: functional, cell-based; conditions: A-431, 72 h; how it was run: as §1
# [7] = test system: HeLa; test: Cytotoxicity against human HeLa cells assessed as reduction in cell growth at 1 uM incubated for 72 hrs by MTT assay relative to control; assay type: functional; conditions: read-out: GI; how it was run: as §1
# [8] = test system: HeLa; test: Cytotoxicity against human HeLa cells assessed as reduction in cell growth incubated for 72 hrs by MTT assay; assay type: functional, cell-based; how it was run: as §1
# [9] = test system: MCF7; test: Induction of apoptosis in human MCF7 cells assessed as reduction in Bcl2 protein expression at 100 nM to 3 uM incubated for 48 hrs by immunoblot method; assay type: functional, cell-based; how it was run: as §2
# [10] = test system: MCF7; test: Cytotoxicity against human MCF7 cells assessed as reduction in cell growth at 10 uM incubated for 72 hrs by MTT assay relative to control; assay type: functional; conditions: MCF7, 72 h, read-out: GI; how it was run: as §1
# [11] = test system: A-375; test: Cytotoxicity against human A375 cells assessed as reduction in cell growth incubated for 72 hrs by MTT assay; assay type: functional, cell-based; conditions: A-375, 72 h; how it was run: as §1
# [12] = test system: HeLa; test: Cytotoxicity against human HeLa cells assessed as reduction in cell growth at 10 uM incubated for 72 hrs by MTT assay relative to control; assay type: functional; conditions: read-out: GI; how it was run: as §1
# [13] = test system: A-375; test: Cytotoxicity against human A375 cells assessed as reduction in cell growth at 1 uM incubated for 72 hrs by MTT assay relative to control; assay type: functional; conditions: A-375, 72 h, read-out: GI; how it was run: as §1
# [14] = test system: A-375; test: Cytotoxicity against human A375 cells assessed as reduction in cell growth at 100 uM incubated for 72 hrs by MTT assay relative to control; assay type: functional; conditions: A-375, 72 h, read-out: GI; how it was run: as §1
# [15] = test system: A-375; test: Cytotoxicity against human A375 cells assessed as reduction in cell growth at 10 uM incubated for 72 hrs by MTT assay relative to control; assay type: functional; conditions: A-375, 72 h, read-out: GI; how it was run: as §1
# [16] = test system: A-431; test: Cytotoxicity against human A431 cells assessed as reduction in cell growth at 30 uM incubated for 72 hrs by MTT assay relative to control; assay type: functional; conditions: A-431, 72 h, read-out: GI
# [17] = test system: A-431; test: Cytotoxicity against human A431 cells assessed as reduction in cell growth at 10 uM incubated for 72 hrs by MTT assay relative to control; assay type: functional; conditions: A-431, 72 h, read-out: GI; how it was run: as §1
# [18] = test system: MCF7; test: Induction of apoptosis in human MCF7 cells assessed as effect on PARP1 protein expression at 100 nM to 3 uM incubated for 48 hrs by immunoblot method; assay type: functional, cell-based; how it was run: as §2
# [19] = test system: MCF7; test: Cytotoxicity against human MCF7 cells assessed as reduction in cell growth at 3 uM incubated for 72 hrs by MTT assay relative to control; assay type: functional; conditions: MCF7, 72 h, read-out: GI; how it was run: as §1
# [20] = test system: MCF7; test: Induction of apoptosis in human MCF7 cells assessed as effect on pro-caspase-3 expression at 100 nM to 3 uM incubated for 48 hrs by immunoblot method; assay type: functional, cell-based; how it was run: as §2
# [21] = test system: MCF7; test: Cytotoxicity against human MCF7 cells assessed as reduction in cell growth at 1 uM incubated for 72 hrs by MTT assay relative to control; assay type: functional; conditions: MCF7, 72 h, read-out: GI; how it was run: as §1
# [22] = test system: MCF7; test: Antiproliferative activity against human MCF7 cells assessed as inhibition of colony formation at 100 nM to 3 uM incubated for 21 days with every 72 hrs media was change treatment by crystal violet staining based assay; assay type: functional, cell-based
# How it was run: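 MCF7 cells seeded at 500 cells/well (legend: 1200/well) in six-well plates, left to adhere overnight, then dosed at 100 nM–3 μM. Medium and compound renewed every 72 h over 21 days. Colonies washed with PBS, fixed in 3.7% formaldehyde 20 min, stained with 0.4% crystal violet, rinsed in PBS, then counted.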
# [23] = test system: HeLa; test: Cytotoxicity against human HeLa cells assessed as reduction in cell growth at 3 uM incubated for 72 hrs by MTT assay relative to control; assay type: functional; conditions: read-out: GI; how it was run: as §1
# [24] = test system: MCF7; test: Antiproliferative activity against human MCF7 cells assessed as induction of cell death at 100 nM to 3 uM incubated for 48 hrs by propidium iodide based flow cytometry; assay type: functional
# How it was run: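 MCF7 cells in DMEM with 10% FBS at 37 °C, 5% CO2, 30,000 cells/well in six-well plates, exposed to 100 nM, 300 nM, 1 μM or 3 μM (0.1% DMSO vehicle) for 48 h per legend (72 h per methods note). Harvested, washed in PBS, stained with propidium iodide (5 μg/mL) 20 min at 4 °C, and % dead cells read by flow cytometry against DMSO control.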
# [25] = test system: MCF7; test: Cytotoxicity against human MCF7 cells assessed as reduction in cell growth incubated for 72 hrs by MTT assay; assay type: functional, cell-based; conditions: MCF7, 72 h; how it was run: as §1
# [26] = test system: A-431; test: Cytotoxicity against human A431 cells assessed as reduction in cell growth at 1 uM incubated for 72 hrs by MTT assay relative to control; assay type: functional; conditions: A-431, 72 h, read-out: GI; how it was run: as §1
# [27] = test system: MCF7; test: Cytotoxicity against human MCF7 cells assessed as reduction in cell growth at 100 uM incubated for 72 hrs by MTT assay relative to control; assay type: functional; conditions: MCF7, 72 h, read-out: GI; how it was run: as §1
# [28] = test system: MCF7; test: Induction of apoptosis in human MCF7 cells assessed as increase in Bax protein expression at 100 nM to 3 uM incubated for 48 hrs by immunoblot method; assay type: functional, cell-based; how it was run: as §2
# [29] = test system: HeLa; test: Cytotoxicity against human HeLa cells assessed as reduction in cell growth at 30 uM incubated for 72 hrs by MTT assay relative to control; assay type: functional; conditions: read-out: GI
# [30] = test system: MCF7; test: Cytotoxicity against human MCF7 cells assessed as reduction in cell growth at 100 nM to 3 uM incubated for 72 hrs by MTT assay; assay type: functional, cell-based; how it was run: as §1
# [31] = test system: HeLa; test: Cytotoxicity against human HeLa cells assessed as reduction in cell growth at 100 uM incubated for 72 hrs by MTT assay relative to control; assay type: functional; conditions: read-out: GI; how it was run: as §1
# [32] = test system: A-375; test: Cytotoxicity against human A375 cells assessed as reduction in cell growth at 3 uM incubated for 72 hrs by MTT assay relative to control; assay type: functional; conditions: A-375, 72 h, read-out: GI; how it was run: as §1
# [33] = test system: MCF7; test: Induction of apoptosis in human MCF7 cells assessed as downregulation of JNK1 protein expression at 100 nM to 3 uM incubated for 48 hrs by immunoblot method; assay type: functional, cell-based; how it was run: as §2
smiles,measurement,setting,value
N/C(=N\NC(=S)N1CCCC1)c1ccc(F)cn1,inhibition of growth at 30 µM,[1],83.2%
same,inhibition of growth at 3 µM,[2],72.2%
same,Activity,[3],Dose-dependent effect
same,inhibition of growth at 100 µM,[4],85.6%
same,inhibition of growth at 30 µM,[5],60.6%
same,IC50,[6],1000 nM
same,inhibition of growth at 1 µM,[7],62.8%
same,IC50,[8],1800 nM
same,Activity,[9],Active
same,inhibition of growth at 10 µM,[10],54.5%
same,IC50,[11],860 nM
same,inhibition of growth at 10 µM,[12],72.7%
same,inhibition of growth at 1 µM,[13],57.9%
same,inhibition of growth at 100 µM,[14],86.6%
same,inhibition of growth at 10 µM,[15],82.3%
same,inhibition of growth at 30 µM,[16],83.3%
same,inhibition of growth at 10 µM,[17],78.7%
same,Activity,[18],Active
same,inhibition of growth at 3 µM,[19],52.6%
same,Activity,[20],Active
same,inhibition of growth at 1 µM,[21],51%
same,inhibition,[22],Dose-dependent effect
same,inhibition of growth at 3 µM,[23],77.7%
same,Activity,[24],Dose-dependent effect
same,IC50,[25],900 nM
same,inhibition of growth at 1 µM,[26],50.7%
same,inhibition of growth at 100 µM,[27],73%
same,Activity,[28],Active
same,inhibition of growth at 30 µM,[29],81.2%
same,Activity,[30],Dose-dependent effect
same,inhibition of growth at 100 µM,[31],85.4%
same,inhibition of growth at 3 µM,[32],81.8%
same,Activity,[33],Dose-dependent effect
